Reference: ChEMBL document CHEMBL5058577, “EUbOPEN Chemogenomics Library 2 (Multiplex)” (2022)

System: Fibroblast
Experiment: Multiplex assay against human fibroblast
Assay type: toxicity, cell-based
Method in brief: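 Values for tubulin, mitochondrial-mass and membrane-permeability phenotypes are per cents of cells with healthy nuclei. These cells were identified by CellPathfinder machine-learning gating of live cells that had been stained at seeding with Hoechst33342, BioTracker Green Microtubule Cytoskeleton Dye, MitoTracker Red and Annexin V Alexa Fluor 680 and imaged on a CQ1 microscope at 37°C and 5% CO2 after compound addition. The gating first set Hoechst high-intensity objects apart from normal cells, then split normal cells into healthy, pyknosed or fragmented nuclei, and pyknosed cells into mitotic or apoptotic.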

[1] = 12 h, 1 µM, compound concentration 1 uM, replicate 1
[2] = 12 h, 1 µM, compound concentration 1 uM, replicate 2
[3] = 12 h, 10 µM, compound concentration 10 uM, replicate 1
[4] = 12 h, 10 µM, compound concentration 10 uM, replicate 2
[5] = 24 h, 1 µM, compound concentration 1 uM, replicate 1
[6] = 24 h, 1 µM, compound concentration 1 uM, replicate 2
[7] = 24 h, 10 µM, compound concentration 10 uM, replicate 1
[8] = 24 h, 10 µM, compound concentration 10 uM, replicate 2
[9] = 48 h, 1 µM, compound concentration 1 uM, replicate 1
[10] = 48 h, 1 µM, compound concentration 1 uM, replicate 2
[11] = 48 h, 10 µM, compound concentration 10 uM, replicate 1
[12] = 48 h, 10 µM, compound concentration 10 uM, replicate 2

SMILES: CN1C[C@H](C(=O)N[C@]2(C)O[C@@]3(O)[C@@H]4CCCN4C(=O)[C@H](Cc4ccccc4)N3C2=O)C[C@@H]2c3cccc4[nH]cc(c34)C[C@H]21.CS(=O)(=O)O [DIHYDROERGOTAMINE MESYLATE]
- Population Apoptotic (%) [1]: 25%
- Population Fragmented Nuclei (%) [1]: 13%
- Population Healthy Nuclei (%) [1]: 70%
- Population Hoechst High Intensity Objects (%) [1]: 1%
- Population Membrane Permeable-Phenotype (%) [1]: 1%
- Population Mitochondria Different-Phenotype (%) [1]: 1%
- Population Mitotic Cells (%) [1]: 75%
- Population Normal (%) [1]: 98%
- Population Pyknosed Nuclei (%) [1]: 16%
- Population Tubulin-Different-Phenotype (%) [1]: 23%
- Total Cell Count [1]: 127
- Population Apoptotic (%) [2]: 47%
- Population Fragmented Nuclei (%) [2]: 32%
- Population Healthy Nuclei (%) [2]: 51%
- Population Hoechst High Intensity Objects (%) [2]: 7%
- Population Membrane Permeable-Phenotype (%) [2]: 6%
- Population Mitochondria Different-Phenotype (%) [2]: 5%
- Population Mitotic Cells (%) [2]: 52%
- Population Normal (%) [2]: 92%
- Population Tubulin-Different-Phenotype (%) [2]: 31%
- Total Cell Count [2]: 155
- Population Apoptotic (%) [3]: 57%
- Population Fragmented Nuclei (%) [3]: 27%
- Population Healthy Nuclei (%) [3]: 65%
- Population Hoechst High Intensity Objects (%) [3]: 0%
- Population Membrane Permeable-Phenotype (%) [3]: 0%
- Population Mitochondria Different-Phenotype (%) [3]: 5%
- Population Mitotic Cells (%) [3]: 42%
- Population Normal (%) [3]: 100%
- Population Pyknosed Nuclei (%) [3]: 7%
- Population Tubulin-Different-Phenotype (%) [3]: 8%
- Total Cell Count [3]: 92
- Population Apoptotic (%) [4]: 31%
- Population Fragmented Nuclei (%) [4]: 33%
- Population Healthy Nuclei (%) [4]: 45%
- Population Hoechst High Intensity Objects (%) [4]: 8%
- Population Membrane Permeable-Phenotype (%) [4]: 2%
- Population Mitochondria Different-Phenotype (%) [4]: 0%
- Population Mitotic Cells (%) [4]: 68%
- Population Normal (%) [4]: 91%
- Population Pyknosed Nuclei (%) [4]: 21%
- Population Tubulin-Different-Phenotype (%) [4]: 42%
- Total Cell Count [4]: 114
- Population Apoptotic (%) [5]: 38%
- Population Fragmented Nuclei (%) [5]: 14%
- Population Healthy Nuclei (%) [5]: 75%
- Population Hoechst High Intensity Objects (%) [5]: 1%
- Population Membrane Permeable-Phenotype (%) [5]: 0%
- Population Mitochondria Different-Phenotype (%) [5]: 0%
- Population Mitotic Cells (%) [5]: 61%
- Population Normal (%) [5]: 98%
- Population Pyknosed Nuclei (%) [5]: 10%
- Population Tubulin-Different-Phenotype (%) [5]: 18%
- Total Cell Count [5]: 130
- Population Apoptotic (%) [6]: 47%
- Population Fragmented Nuclei (%) [6]: 30%
- Population Healthy Nuclei (%) [6]: 56%
- Population Hoechst High Intensity Objects (%) [6]: 4%
- Population Membrane Permeable-Phenotype (%) [6]: 7%
- Population Mitochondria Different-Phenotype (%) [6]: 3%
- Population Mitotic Cells (%) [6]: 52%
- Population Normal (%) [6]: 95%
- Population Pyknosed Nuclei (%) [6]: 13%
- Population Tubulin-Different-Phenotype (%) [6]: 50%
- Total Cell Count [6]: 149
- Population Apoptotic (%) [7]: 55%
- Population Fragmented Nuclei (%) [7]: 17%
- Population Healthy Nuclei (%) [7]: 72%
- Population Hoechst High Intensity Objects (%) [7]: 1%
- Population Membrane Permeable-Phenotype (%) [7]: 0%
- Population Mitochondria Different-Phenotype (%) [7]: 1%
- Population Mitotic Cells (%) [7]: 44%
- Population Normal (%) [7]: 98%
- Population Pyknosed Nuclei (%) [7]: 10%
- Population Tubulin-Different-Phenotype (%) [7]: 15%
- Total Cell Count [7]: 89
- Population Apoptotic (%) [8]: 31%
- Population Fragmented Nuclei (%) [8]: 35%
- Population Healthy Nuclei (%) [8]: 43%
- Population Hoechst High Intensity Objects (%) [8]: 5%
- Population Membrane Permeable-Phenotype (%) [8]: 6%
- Population Mitochondria Different-Phenotype (%) [8]: 0%
- Population Mitotic Cells (%) [8]: 68%
- Population Normal (%) [8]: 94%
- Population Pyknosed Nuclei (%) [8]: 20%
- Population Tubulin-Different-Phenotype (%) [8]: 46%
- Total Cell Count [8]: 113
- Population Apoptotic (%) [9]: 57%
- Population Fragmented Nuclei (%) [9]: 20%
- Population Healthy Nuclei (%) [9]: 68%
- Population Hoechst High Intensity Objects (%) [9]: 1%
- Population Membrane Permeable-Phenotype (%) [9]: 0%
- Population Mitochondria Different-Phenotype (%) [9]: 2%
- Population Mitotic Cells (%) [9]: 42%
- Population Normal (%) [9]: 98%
- Population Pyknosed Nuclei (%) [9]: 10%
- Population Tubulin-Different-Phenotype (%) [9]: 30%
- Total Cell Count [9]: 134
- Population Apoptotic (%) [10]: 53%
- Population Fragmented Nuclei (%) [10]: 38%
- Population Healthy Nuclei (%) [10]: 50%
- Population Hoechst High Intensity Objects (%) [10]: 5%
- Population Membrane Permeable-Phenotype (%) [10]: 6%
- Population Mitochondria Different-Phenotype (%) [10]: 6%
- Population Mitotic Cells (%) [10]: 46%
- Population Normal (%) [10]: 94%
- Population Pyknosed Nuclei (%) [10]: 11%
- Population Tubulin-Different-Phenotype (%) [10]: 48%
- Total Cell Count [10]: 139
- Population Apoptotic (%) [11]: 63%
- Population Fragmented Nuclei (%) [11]: 21%
- Population Healthy Nuclei (%) [11]: 65%
- Population Hoechst High Intensity Objects (%) [11]: 3%
- Population Membrane Permeable-Phenotype (%) [11]: 1%
- Population Mitochondria Different-Phenotype (%) [11]: 3%
- Population Mitotic Cells (%) [11]: 36%
- Population Normal (%) [11]: 96%
- Population Pyknosed Nuclei (%) [11]: 12%
- Population Tubulin-Different-Phenotype (%) [11]: 20%
- Total Cell Count [11]: 91
- Population Apoptotic (%) [12]: 76%
- Population Fragmented Nuclei (%) [12]: 44%
- Population Healthy Nuclei (%) [12]: 44%
- Population Membrane Permeable-Phenotype (%) [12]: 11%
- Population Mitochondria Different-Phenotype (%) [12]: 5%
- Population Mitotic Cells (%) [12]: 23%
- Population Pyknosed Nuclei (%) [12]: 10%
- Population Tubulin-Different-Phenotype (%) [12]: 55%
- Total Cell Count [12]: 126
